The nature of the series: Toxicity liver stage against HepG2, at 10uM. It counts as cell-based. More on the design: test concentration 10 uM, cell line HepG2-A16-CD81EGFP. Particulars: human, HepG2-A16-CD81EGFP cells; read-out: INHIBITION
An outline of the steps: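 Uninfected HepG2-A16-CD81EGFP cells, 3 × 10^3 per well, 1536-well, plated on prespotted compound at 10 μM final, parasite-free screening media added to match infected plates; puromycin 10 μM positive, DMSO 0.5% negative; run in parallel with 48 h PbLuc assay at 37 °C, 5% CO2; viability by CellTiter-Glo luminescence, normalized to controls.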
On to `CC(C)c1cc(N[C@H](C(N)=O)C(C)C)n2nccc2n1`, for which the cytotoxicity at 10 µM is -1.56%.
The value for `O=C(CCC1CCCN(C(=O)CCN2CCCCO2)C1)N1CCCC1` (stereo unspecified) was 2.11%; that for `O=C(NCc1cc(Br)cs1)Nc1cn[nH]c1` was 5.85%.
The result for `Cc1ccc2nc(C(=O)N3CCC(CCn4cccn4)CC3)cn2c1` reads -18.3%; that for `CN(C)Cc1nn(C)c2c1CCN(C(=O)c1cccnc1)C2`, 6.24%; that for `CCc1nnc2n1CCN(C(=O)Cc1nc(-c3ccco3)oc1C)C2`, 1.19%.
The result for `COc1ccccc1CN1CC[C@]2(C[C@H](OC)CO2)C1` reads -11.1%; that for `Cc1ccc(NC(=O)N2CCCC2)c(OCC2CCCO2)c1` (stereo unspecified), 6.36%.
For the compound `CC(=O)N1[C@H](CN(C)C)C[C@@H]2CN(C(=O)c3cnc(C)cn3)CC[C@@H]21`, the cytotoxicity at 10 µM is -2.89%.
The result for `CC(=O)N1CCN(CCNC(=O)NC(C)Cn2ccnc2)CC1` (stereo unspecified) reads 5.74%.
The result for `CCc1ccc(C(CNC(=O)c2c(C)noc2C)N(C)C)cc1` (stereo unspecified) reads -7.83%.
The value for `CC1CCc2nn(CCNC(=O)Cc3ccccc3F)c(=O)cc2C1` (stereo unspecified) was 6.66%; that for `CCN(CC1COc2ccccc2O1)C(=O)C1=NN(C)C(=O)CC1` (stereo unspecified) was -39.6%; that for `CCc1oc(C(=O)N2CCC(N(CC)C(C)=O)C2)cc1CN(CC)CC` (stereo unspecified) was 8.31%.
In the case of `O=S(=O)(c1ccc(F)cc1)N1CCCC1c1cc[nH]n1` (stereo unspecified), the cytotoxicity at 10 µM is -5.94%.
The result for `O=c1c(=CS(=O)(=O)Nc2ccccc2)[nH]c(=O)n2cccc12` reads 0.458%; that for `Cc1ccsc1C1CCCCCN1Cc1cn(C)nc1C` (stereo unspecified), -4.38%.
For `Cc1ncnc2c1CCN(CC1CCOC1)CC2` (stereo unspecified), the cytotoxicity at 10 µM is -67.2%.
`CC(C)CNC(=O)[C@H]1C[C@H]2CN(C(=O)Nc3ccc(F)cc3)C[C@@H]1O2`: the cytotoxicity at 10 µM came out at 0.428%.
The result for `COc1cc(NC(=O)NC2CCCC2)ccc1N1CCOC1=O` reads -7.09%; that for `CCn1ncc(Nc2[nH]cnc3nc(C)nc2-3)c1C`, 3.26%.
Take `CCC(=O)N1CCC(Cc2nccnc2Nc2ccccn2)CC1`: the cytotoxicity at 10 µM is 5.82%.
The value for `Nc1c(C(=O)C2CCCN(C(=O)C3CC3)C2)cnn1-c1ccc(F)cc1` (stereo unspecified) was 6.12%.
`c1cncc(OC[C@]23COC[C@H]2CN(Cc2cccs2)C3)c1`: the cytotoxicity at 10 µM is -13%.
The result for `F[C@@H]1CN(CC2CC2)C[C@@H]1OCc1nc2ncccc2[nH]1` reads 5.52%; that for `CCc1nccn1C1CCCN(C(=O)c2ccc(OC)c(OC)c2)C1` (stereo unspecified), -20.6%.
Turning to `Cc1c(Cl)ccc2ccc(NC(CO)CO)nc12`, the cytotoxicity at 10 µM was -7.78%.
The result for `NC1CCC(n2cc(C(=O)NC3COc4ccccc43)nn2)CC1` (stereo unspecified) reads -4.8%.
The result for `Cc1cc(NC(=O)N2CCCC2CN2CCOCC2)nn1C` (stereo unspecified) reads 1.63%.
The value for `Nc1nc2c(c(NCC(c3cccnc3)N3CCOCC3)n1)CCCC2` (stereo unspecified) was -14.9%; that for `COc1cc(C)nc(N2CCN(C(=O)COC3CCCC3)CC2)n1` was -3.78%; that for `O=C(CCOc1ccc(Br)cc1)N1CCN(c2cnccn2)CC1` was 0.207%.
As to `COCCN(Cc1cccc(C#N)c1)Cc1nnsc1Cl`, the cytotoxicity at 10 µM was determined as 7.96%.
The value for `CN(Cc1ccc2c(c1)OCO2)C(=O)NCCc1cnn(C)c1` was -2.69%.
`O=c1cc2c(nn1CN1CCN(c3cccc(Cl)c3)CC1)CCC2`: the cytotoxicity at 10 µM is -3.19%.
Take `Cc1cc(C(=O)N[C@H](C)c2onc(C)c2C(=O)O)c(C)o1`: the cytotoxicity at 10 µM worked out at 3.82%.
The value for `CN(Cc1ccc(-n2cccn2)cc1)C(=O)CCC(F)(F)F` was -3.67%; that for `CC(C)c1nc2oc(C(=O)N3CCOCC3)c(N)c2c2c1CCCC2` was -3.71%.
The value for `CC(Cn1cccn1)NCC(=O)NC1CCOCC1` (stereo unspecified) was 2.51%; that for `Cc1noc(C)c1CC(=O)N1CCCC(n2ccnc2C)C1` (stereo unspecified) was -4.49%; that for `COC(=O)C(NC(=O)c1ccc(N(C)C)nc1)c1ccccc1` (stereo unspecified) was 4.15%.
The result for `CN(C)CCN1CCO[C@H]2CN(C(=O)c3ccsc3)C[C@H]21` reads 3%; that for `CN1CCC(c2nnc3n2CCN(S(=O)(=O)c2ccccc2)C3)CC1`, -2.02%; that for `CC(NC(=O)CCc1cccc(OC2CCCC2)c1)c1nncn1C` (stereo unspecified), 7.2%.
In the case of `COCCC(=O)N1C[C@H]2CN(Cc3cccc(C)c3)C(=O)[C@H]2C1`, the cytotoxicity at 10 µM stood at 2.05%.
Turning to `CN1C[C@@H](N)C[C@H]1C(=O)N1CCC(Cc2ccc(F)cc2)CC1`, the cytotoxicity at 10 µM was -21.2%.
The value for `CCC1=N[C@@]2(CC[C@@H]3CN(CC(C)C)C[C@@H]32)C(=O)N1` was 4.32%; that for `COc1cc(CN(C)Cc2ccncc2)c(SC)cc1OC` was 5.54%.
`Cc1cc2n(n1)[C@@H](C(F)(F)F)C[C@@H](C1CCN(C(=O)C(C)C)CC1)N2`: the cytotoxicity at 10 µM was -30%.
`CC(C)c1noc(C(C)S(=O)(=O)Cc2nc(C3CC3)no2)n1` (stereo unspecified): the cytotoxicity at 10 µM was -0.828%.
The value for `O=C(Cn1ccc2cc(Br)ccc21)NCc1ccc(C(=O)O)cc1` was 9.6%; that for `Cc1cnc(N)nc1N1CCN(CCCO)CC1` was 0.761%; that for `Cc1nccc([C@H]2C[C@@H]3CCN(C(=O)c4c(C)noc4C)C[C@H]3O2)n1` was -83.3%.
The result for `COc1cc(OC)cc(-c2cccc3c2OC(CN)C3)c1` (stereo unspecified) reads -53%; that for `CCOCC1CN(C(=O)c2cccn2C)Cc2cnn(CC3CC3)c21` (stereo unspecified), 8.37%; that for `COc1ccccc1OC1CN(C(=O)Cc2c(C)nc(N)nc2C)C1`, 0.866%.
The value for `CN1CCCCC1(C)C(=O)N1CCC(c2ccccn2)CC1` (stereo unspecified) was 1.66%; that for `Cc1nc(C2CCN(S(=O)(=O)c3ccc4c(c3)CCC4)CC2)n[nH]1` was -1.24%.
As for `Cc1csc(N2CCN(C(=O)CCNc3ncccn3)CC2)n1`, the cytotoxicity at 10 µM is -10.1%.
The value for `Cc1ccc2nc(CNCCCN3CCCC3=O)cc(O)c2c1` was -1.14%; that for `COc1ccc(Cl)cc1C(=O)N1CCCC(c2cc(C)[nH]n2)C1` (stereo unspecified) was -10.1%; that for `Cc1cc(CN(C)C(=O)c2ccc(Cl)cc2N2CCCC2=O)no1` was -15.9%.
Turning to `CC(NC(=O)NCCS(C)(=O)=O)c1ccc2c(c1)CCC(=O)N2` (stereo unspecified), the cytotoxicity at 10 µM was determined as 1.39%.
For `CN(C)[C@@H]1CN(C(=O)Cc2ccccc2)[C@@H]2CCCO[C@H]12`, the cytotoxicity at 10 µM was found to be 3.31%.
On to `CC1c2ccc(F)cc2CCN1C(=O)c1[nH]c(=O)[nH]c(=O)c1N` (stereo unspecified), for which the cytotoxicity at 10 µM is -5.22%.
The value for `COc1ccsc1C(=O)NCCNc1ccccc1` was -4.15%; that for `O=C(c1ccc(S(=O)(=O)NCC(F)F)cc1)N1C[C@H]2CNC[C@H]2C1` was -13%.
The value for `COCCSCC(=O)NCc1ccnc(N(C)C)c1` was 9.88%.
The result for `CC1CN(c2ncccc2C(=O)Nc2cccc3c2CCCC3)CCN1` (stereo unspecified) reads 4.65%.
In the case of `CC(=O)Nc1cccc2c1ccn2CC(=O)Nc1nc[nH]n1`, the cytotoxicity at 10 µM is -0.79%.
The result for `Cc1c(O)oc(-c2ccc(Br)cc2)nc1=O` reads -1.56%; that for `O=C(CCC(F)(F)F)N1CCCC2(CCC(=O)N(CC3CC3)C2)C1` (stereo unspecified), 7.4%; that for `O=C(c1ccco1)N1CCC(n2nc(-c3cccs3)ccc2=O)CC1`, -32.3%.
The value for `Oc1nc(-c2cnccn2)nc2c1CCN(Cc1ccccn1)C2` was 1.51%.
Take `CC(C)Cc1cc(C(=O)NCC2CCN(c3ccccc3F)C2)on1` (stereo unspecified): the cytotoxicity at 10 µM turned out to be 0.075%.
The result for `Cn1cnnc1CC1CCN(Cc2c(Cl)cncc2Cl)CC1` reads -9.42%; that for `c1cnc(N2CCCC3(COCCN(c4nncs4)C3)C2)cn1` (stereo unspecified), 1.77%.
For `Cn1cc(C2COC3(CCN(C(=O)Cc4ccccc4)CC3)C2)cn1` (stereo unspecified), the cytotoxicity at 10 µM is -108%.
The result for `CCc1ccc(CNC(=O)N2CCN(Cc3cc(C)on3)CC2)s1` reads -7.03%; that for `Cc1cc(O)ncc1NS(=O)(=O)c1cccc(F)c1F`, 0.753%; that for `Cc1cncc(C(=O)N2CCCC3(CCCN3S(C)(=O)=O)C2)c1` (stereo unspecified), -152%.
The value for `Cc1cccnc1NC(=O)CNC(=O)c1ccccc1Cl` was -3.36%; that for `Cc1nn(C)c(C)c1CN1CCN(CC2(O)CCCN(C)C2)CC1` (stereo unspecified) was 9.07%.
The value for `CC(C)c1nc(C2CCCN2CCN2CCCCC2)no1` (stereo unspecified) was -4.58%; that for `CCc1nnsc1C(=O)N1CCCC1c1c(C)nn(C)c1OC` (stereo unspecified) was -1.67%.
On to `CC(Cn1ccnc1)NC(=O)Cc1ccc2c(c1)OCCO2` (stereo unspecified), for which the cytotoxicity at 10 µM is -7.2%.
The value for `Cc1cnccc1N1CCN(c2nccc(CCC(F)(F)F)n2)CC1` was 4.91%.
Consider `CCc1nc(CN2CCCC(N(C)CCn3cccn3)C2)no1` (stereo unspecified), for which the cytotoxicity at 10 µM was -11.5%.
The result for `COc1cc(N2CCCC(c3nccn3Cc3cscn3)C2)nc(N)n1` (stereo unspecified) reads -4.66%; that for `Cn1cc(C(=O)CC2CCCN2C(=O)c2cncc3ccccc23)cn1` (stereo unspecified), 4.11%.
The result for `CC1c2ncc(Cn3cccn3)n2CCN1Cc1ccc(F)cc1` (stereo unspecified) reads -107%; that for `CCn1cc(-c2nn3c(C(C)C)nnc3s2)c(C)n1`, -14.6%; that for `Cc1ccc2c(c1)SCC(=O)N2Cc1noc(C2CC2)n1`, 7.4%.
Take `Cc1nn(C)c2cnn(CC(=O)NCc3cccs3)c12`: the cytotoxicity at 10 µM stood at 6.28%.
The value for `CS(=O)(=O)c1nccn1Cc1ccc(F)cc1Cl` was -4.99%; that for `Cc1ccc(CSc2nc(N)cc(NCCC(N)=O)n2)cc1` was 0.375%.
